The subject of series [1] is Plasmodium falciparum. Put plainly: ST_JUDE: Cytotoxicity against Plasmodium falciparum SB-A6. It is filed as functional, organism-based.
A short description of series [2]: ST_JUDE: Cytotoxicity using luciferase to measure ATP as an indicator of the viability of human foreskin fibroblast cells (BJ). It is filed as toxicity, cell-based.
Series [3] deals with Plasmodium falciparum. Put plainly: ST_JUDE: Cytotoxicity against Plasmodium falciparum W2. Format: functional, organism-based.
The test system of series [4] is Plasmodium falciparum. The series can be described thus: ST_JUDE: Cytotoxicity against Plasmodium falciparum Dd2. Format: functional, organism-based.
For series [5], the system named is Plasmodium falciparum. The series can be described thus: ST_JUDE: Plasmodium falciparum K1 EC50 (uM) as measured by SYBR green dye. It is filed as functional, organism-based.
For the next series, the system named is Toxoplasma gondii. Put plainly: ST_JUDE: Growth inhibition of to Toxoplasma gondii, in human U-2OS cells, as measured by luciferase. Format: functional, organism-based. The conditions noted are these: RH, U2OS. The method, boiled down:
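T. gondii parasites engineered to express luciferase; drug sensitivity read by luminescence.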

Series [6] is described as follows: ST_JUDE: Cytotoxicity using luciferase to measure ATP as an indicator of the viability of human epithelial embryonic kidney cells (HEK293). Format: toxicity, cell-based.
The next series relates to Leishmania major. The series can be described thus: ST_JUDE: Cytotoxicity using Alamar Blue to measure viability of Leishmania major. Format: functional, organism-based. The method in brief:
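L. major promastigotes; drug susceptibility read with Alamar Blue.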
For orientation: Alamar Blue is a resazurin reagent that responds to reducing activity.

Series [7] in a line: ST_JUDE: Cytotoxicity using luciferase to measure ATP as an indicator of the viability of human Burkitt''s lymphoma lymphoblast cells (Raji). It is filed as toxicity, cell-based.
The test system of another series is Trypanosoma brucei. The series can be described thus: ST_JUDE: Cytotoxicity using luciferase to measure ATP as an indicator of the viability of Trypanosoma brucei. It is filed as functional, organism-based.
The subject of series [8] is Plasmodium falciparum. The series can be described thus: ST_JUDE: Plasmodium falciparum 3D7 EC50 (uM) as measured by SYBR green dye. Format: functional, organism-based.
In series [9] the test system is Plasmodium falciparum. The series can be described thus: ST_JUDE: Cytotoxicity against Plasmodium falciparum D10 transfected with yeast DHOD. Format: functional, organism-based.
Series [10] deals with Plasmodium falciparum. Put plainly: ST_JUDE: Cytotoxicity against Plasmodium falciparum K1. Format: functional, organism-based. The method in brief:
(§1)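 Asexual P. falciparum grown in human erythrocytes, exposed to compounds for 72 h, and growth read as the DNA quantity in treated versus control cultures. Dose-response run at 12 concentrations from 10 μM to 5 nM.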

A short description of series [11]: ST_JUDE: Cytotoxicity using luciferase to measure ATP as an indicator of the viability of human epithelial hepatocellular carcinoma cells (HepG2). It is filed as toxicity, cell-based.
Series [12] relates to Plasmodium falciparum. The series can be described thus: ST_JUDE: Cytotoxicity against Plasmodium falciparum 3D7. It is filed as functional, organism-based. The method, boiled down:
as §1

Series [13] has as its system Plasmodium falciparum. The series can be described thus: ST_JUDE: Cytotoxicity against Plasmodium falciparum V1/S. It is filed as functional, organism-based.

The results in this text go back to ChEMBL document CHEMBL1154198, “Chemical genetics of Plasmodium falciparum” (Nature, 2010).

SMILES strings stand for the structures.

With `COc1ccc2c(c1)N(C)/C(=C/c1cccc[n+]1C)S2`, the concentration giving a half-maximal response (EC50) in the series on Plasmodium falciparum [1] is 1.26 µM; in [2], > 15.7 µM; in the series with Plasmodium falciparum [3], > 4.04 µM; with Plasmodium falciparum [4], 0.472 µM; in the series with Plasmodium falciparum [5], 0.152 µM; with Toxoplasma gondii, > 8.63 µM. Besides, the EC50 in series [6] is > 15.7 µM; with Leishmania major, 0.0088 µM; in series [7] it was 6.52 µM; with Trypanosoma brucei, 0.643 µM; in the series with Plasmodium falciparum [8] it was 0.186 µM; in the series with Plasmodium falciparum [9], 2.46 µM. In addition, the EC50 is 0.386 µM in the series with Plasmodium falciparum [10], > 15.7 µM in series [11], 0.441 µM in the series on Plasmodium falciparum [12] and 1.5 µM in the series on Plasmodium falciparum [13].

`CCCO/C(O)=C1\C(C)=NC2=C(C(=O)CC(c3ccc(OC)c(OC)c3)C2)C1c1cccc(C)c1` (stereo not given): the concentration for a half-maximal effect (EC50) is 0.297 µM in the series with Plasmodium falciparum [1]; > 44.3 µM in series [2]; 4.56 µM with Plasmodium falciparum [3]; 1.34 µM in the series with Plasmodium falciparum [4]; 0.386 µM in the series with Plasmodium falciparum [5]; > 24.3 µM with Toxoplasma gondii. The concentration for a half-maximal effect (EC50) was > 44.3 µM in series [6]; > 19 µM in the series on Leishmania major; > 44.3 µM in [7]; 11.3 µM in the series on Trypanosoma brucei; 0.574 µM in the series on Plasmodium falciparum [8]; 0.456 µM in the series with Plasmodium falciparum [9]. The EC50 in the series on Plasmodium falciparum [10] came to 0.39 µM; in series [11] it was 41 µM; in the series with Plasmodium falciparum [12] it was 0.72 µM; in the series on Plasmodium falciparum [13] it was 0.634 µM.

With `N=c1n(CCN2CCCCC2)c2ccccc2n1CC(O)c1ccc(Cl)c(Cl)c1` (stereo not given), the concentration giving a half-maximal response (EC50) was 1.27 µM with Plasmodium falciparum [1]; 10.4 µM in [2]; 0.64 µM in the series on Plasmodium falciparum [3]; 0.346 µM in the series on Plasmodium falciparum [4]; 0.238 µM with Plasmodium falciparum [5]; 11.5 µM with Toxoplasma gondii. The EC50 was 16 µM in series [6]; > 21.9 µM in the series with Leishmania major; 21 µM in [7]; 4.12 µM in the series on Trypanosoma brucei; 0.186 µM in the series with Plasmodium falciparum [8]; 1.29 µM in the series on Plasmodium falciparum [9]. Moreover, the EC50 turned out to be 0.617 µM in the series with Plasmodium falciparum [10], 6.97 µM in series [11], 0.503 µM in the series with Plasmodium falciparum [12] and 1.43 µM with Plasmodium falciparum [13].

Turning to `CCOC(=O)C1(Cc2ccccc2)CCN(Cc2cccc(OC)c2O)CC1`, the EC50 was 3 µM in the series on Plasmodium falciparum [1]; > 37 µM in series [2]; 1.43 µM in the series on Plasmodium falciparum [3]; 1.76 µM with Plasmodium falciparum [4]; 1.05 µM with Plasmodium falciparum [5]; > 20.3 µM with Toxoplasma gondii. In addition, the EC50 in series [6] is > 37 µM; in the series on Leishmania major, > 15.8 µM; in series [7], > 37 µM; with Trypanosoma brucei, 30.9 µM; in the series with Plasmodium falciparum [8] it was 2.29 µM; with Plasmodium falciparum [9], 2.55 µM. Moreover, the EC50 with Plasmodium falciparum [10] is 0.645 µM; in series [11] it was > 37 µM; in the series with Plasmodium falciparum [12], 1.49 µM; in the series on Plasmodium falciparum [13], 0.908 µM.

As for `Cc1ccc(NC(=O)C2c3ccccc3C(=O)N(CC(C)C)C2c2cccs2)cc1C` (stereo not given), the EC50 in the series with Plasmodium falciparum [1] was 0.232 µM; in [2] it was > 41.2 µM; in the series with Plasmodium falciparum [3], 3.81 µM; in the series on Plasmodium falciparum [4] it was 0.323 µM; with Plasmodium falciparum [5] it was 0.129 µM; in the series with Toxoplasma gondii, > 22.6 µM. In addition, the EC50 in [6] is > 41.2 µM; in the series with Leishmania major it was > 17.6 µM; in [7], > 41.2 µM; in the series on Trypanosoma brucei it was 6.31 µM; in the series on Plasmodium falciparum [8], 0.0631 µM; with Plasmodium falciparum [9], 0.182 µM. Moreover, the EC50 in the series with Plasmodium falciparum [10] was 0.182 µM; in [11], > 41.2 µM; with Plasmodium falciparum [12] it was 0.208 µM; in the series with Plasmodium falciparum [13], 0.348 µM.

In the case of `CCO/C(O)=C1\C(C)=NC2=C(C(=O)CC(c3ccc(OC)c(OC)c3)C2)C1c1ccc([N+](=O)[O-])cc1` (stereo not given), the EC50 in the series with Plasmodium falciparum [1] was 0.228 µM; in series [2], > 43.9 µM; in the series on Plasmodium falciparum [3] it was 0.239 µM; with Plasmodium falciparum [4], 0.6 µM; with Plasmodium falciparum [5] it was 0.12 µM; with Toxoplasma gondii, > 24.1 µM. The EC50 in [6] is > 43.9 µM; in the series on Leishmania major, > 18.8 µM; in [7], > 43.9 µM; in the series with Trypanosoma brucei, 8.23 µM; in the series with Plasmodium falciparum [8] it was 0.177 µM; in the series with Plasmodium falciparum [9], 0.267 µM. Besides, the EC50 in the series on Plasmodium falciparum [10] is 0.272 µM; in [11] it was > 43.9 µM; with Plasmodium falciparum [12], 0.171 µM; in the series with Plasmodium falciparum [13] it was 0.597 µM.

For the compound `CCOc1ccc(/C=C/c2nc(=O)c3ccccc3o2)cc1`, the EC50 in the series with Plasmodium falciparum [1] is > 10.2 µM; in series [2], > 39.9 µM; with Plasmodium falciparum [3] it was 0.0731 µM; in the series on Plasmodium falciparum [4], 0.307 µM; in the series with Plasmodium falciparum [5], 0.128 µM; with Toxoplasma gondii, 0.273 µM. In addition, the EC50 is > 39.9 µM in series [6]; > 17.1 µM with Leishmania major; > 39.9 µM in series [7]; > 38.3 µM in the series on Trypanosoma brucei; 0.188 µM with Plasmodium falciparum [8]; > 10.2 µM in the series on Plasmodium falciparum [9]. Besides, the EC50 with Plasmodium falciparum [10] is 0.392 µM; in series [11] it was > 39.9 µM; with Plasmodium falciparum [12], 0.345 µM; with Plasmodium falciparum [13], 0.601 µM.

Consider `CCCCCCCn1ccc(=N)cc1`, for which the EC50 with Plasmodium falciparum [1] is 4.17 µM; in series [2], > 51.4 µM; in the series with Plasmodium falciparum [3], > 13.2 µM; in the series on Plasmodium falciparum [4] it was 2.73 µM; with Plasmodium falciparum [5], 2.52 µM; in the series on Toxoplasma gondii it was > 28.2 µM. In addition, the 50% effective concentration (EC50) was > 51.4 µM in [6]; > 22 µM in the series with Leishmania major; 10.8 µM in series [7]; > 49.3 µM in the series on Trypanosoma brucei; 3.1 µM in the series on Plasmodium falciparum [8]; 3.84 µM in the series with Plasmodium falciparum [9]. Besides, the EC50 in the series on Plasmodium falciparum [10] was 2.31 µM; in series [11], > 51.4 µM; with Plasmodium falciparum [12], 2.19 µM; in the series on Plasmodium falciparum [13], 10.3 µM.

Consider `CCN1/C(=C/c2cccc[n+]2C)Sc2ccc(OC)cc21`, for which the 50% effective concentration (EC50) in the series on Plasmodium falciparum [1] is 1.55 µM; in series [2], > 26.2 µM; in the series on Plasmodium falciparum [3], > 6.72 µM; in the series on Plasmodium falciparum [4], 0.748 µM; with Plasmodium falciparum [5], 0.329 µM; in the series with Toxoplasma gondii, > 14.3 µM. The EC50 in [6] is > 26.2 µM; in the series on Leishmania major, 0.0189 µM; in series [7], 3.16 µM; in the series on Trypanosoma brucei, 3.73 µM; with Plasmodium falciparum [8] it was 0.48 µM; in the series with Plasmodium falciparum [9], 1.27 µM. The EC50 is 0.784 µM in the series on Plasmodium falciparum [10], > 26.2 µM in series [11], 0.603 µM in the series on Plasmodium falciparum [12] and 1.08 µM with Plasmodium falciparum [13].

As to `Cc1ccc2c(c1)N(CCO)/C(=C/c1sc3ccccc3[n+]1C)S2`, the EC50 with Plasmodium falciparum [1] is 0.468 µM; in series [2] it was > 16.7 µM; with Plasmodium falciparum [3] it was 0.24 µM; in the series with Plasmodium falciparum [4], 0.197 µM; with Plasmodium falciparum [5], 0.162 µM; in the series on Toxoplasma gondii, > 9.16 µM. The EC50 in [6] is > 16.7 µM; in the series with Leishmania major, > 7.16 µM; in series [7], 1.78 µM; with Trypanosoma brucei, 5.2 µM; with Plasmodium falciparum [8], 0.423 µM; in the series on Plasmodium falciparum [9], 0.341 µM. The concentration giving a half-maximal response (EC50) in the series on Plasmodium falciparum [10] is 0.33 µM; in series [11], > 16.7 µM; with Plasmodium falciparum [12], 0.25 µM; in the series on Plasmodium falciparum [13], 0.394 µM.

A word on the EC50: it is the concentration at which the effect is half-maximal.
